Data as given in ChEMBL document CHEMBL4261626, “Design, synthesis, and effects of novel phenylpyrimidines as glucagon receptor antagonists” (Bioorg Med Chem, 2018).
Active and inactive are the calls of the source. The rule behind the calls is not given here.

What was measured:
[1] = (§1) Cytotoxicity against C57BL/6N mouse primary hepatocytes assessed as cell viability at 20 uM after 24 hrs by CCK8 assay; format: cell-based, Hepatocyte; details: C57BL/6N, primary hepatocytes, read-out: Activity
Method in brief: (§2)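 Hepatocytes were isolated by portal-vein perfusion and Percoll gradient from 10-week male C57BL/6N mice. Cells were seeded at 1×10^4/well and exposed to 20 μM compound in cell plating reagent for 24 h. CCK-8 was then added for 2 h at 37 °C and absorbance read at 450 nm. Three independent experiments, each in triplicate.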

Glucagon receptor [2] = molecular target: T1, Glucagon receptor (Homo sapiens, UniProt P47871); experiment: Antagonist activity at human glucagon receptor expressed in CHO-K1 GCGR Gs cells assessed as inhibition of glucagon-induced cAMP accumulation at 10 uM pre-incubated for 10 mins before glucagon and forskolin addition and further incubated for 30 mins by luminescence-based assay; format: functional, cell-based; details: in the assay text read “pre-incubated for 15 mins” for “pre-incubated for 10 mins”
Method in brief: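 CHO-K1 GCGR Gs cells were seeded at 1×10^4/well. The next day they were pre-treated with compound at 10 μM in PBS for 15 min at 37 °C, 5% CO₂. Then 0.1 nM glucagon plus 10 μM forskolin was added for a further 30 min. cAMP was read by HitHunter enzyme-complementation luminescence. Three independent experiments.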

Glucagon receptor [3] = molecular target: T1, Glucagon receptor; experiment: Antagonist activity at human glucagon receptor expressed in CHO-K1 GCGR Gs cells assessed as inhibition of glucagon-induced cAMP accumulation pre-incubated for 10 mins before glucagon and forskolin addition and further incubated for 30 mins by luminescence-based assay; format: functional, cell-based; details: in the assay text read “pre-incubated for 15 mins” for “pre-incubated for 10 mins”
Method in brief: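 Glucagon-receptor CHO-K1 GCGR Gs cells (1×10^4/well, plated the day before) were exposed to compound at 0.0001–100 μM in PBS for 15 min at 37 °C. Cells were then stimulated with 0.1 nM glucagon and 10 μM forskolin for 30 min. cAMP was measured by HitHunter luminescence. IC50 was fitted from three independent determinations.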

Hepatocyte [4] = experiment: Inhibition of glucagon-induced glucose production in C57BL/6N mouse primary hepatocytes grown under gluconeogenic medium at 20 uM after 30 mins by glucose assay reagent-based glucose oxidase method; format: functional; details: 0.5 h
Method in brief: (§3)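 Primary mouse hepatocytes were plated at 2.5×10^5/well. After 24 h they were washed and held 3 h in glucose-free DMEM. Compound (20 μM screen, or 1–100 μM series) was then added with 20 mM sodium lactate, 2 mM sodium pyruvate and 10 nM glucagon. Medium glucose was assayed by kit after 30 min and normalized to cellular protein. Five independent experiments, each in triplicate.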

Hepatocyte [5] = experiment: Inhibition of glucagon-induced glucose production in C57BL/6N mouse primary hepatocytes grown under gluconeogenic medium after 30 mins by glucose assay reagent-based glucose oxidase method; format: functional, cell-based; method in brief: as §3
Hepatocyte [6] = experiment: as §1; format: cell-based; details: hepatocytes, 24 h, 20 µM; method in brief: as §2
Hepatocyte [7] = experiment: Inhibition of glucagon-induced glucose production in C57BL/6N mouse primary hepatocytes grown under gluconeogenic medium at 20 uM after 3 hrs by glucose assay reagent-based glucose oxidase method; format: functional, cell-based
Method in brief: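 Mouse primary hepatocytes in glucose-free DMEM were given 20 μM compound for 3 h with 10 nM glucagon, 2 mM sodium pyruvate and 20 mM sodium lactate. Medium glucose was measured by glucose assay kit 30 min after glucagon. Three independent experiments.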

Mus musculus [8] = experiment: Antihyperglycemic activity in db/db mouse assessed as reduction in blood glucose level at 50 mg/kg, po administered once per day for 4 weeks and measured after 12 hrs fasting; format: functional, organism-based
Method in brief: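 Male db/db mice were obtained at 6 weeks; only animals with blood glucose over 400 mg/dL were used. They were dosed 50 mg/kg by oral intubation once daily for 4 weeks, in 9% cremophore with 10% DMSO in sterile water. Fasting blood glucose was read by glucometer after a 12 h fast at week 4. n=7/group.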

Mus musculus [9] = experiment: Antihyperglycemic activity in db/db mouse assessed pretreated at 50 mg/kg, po administered via intubation once per day for 4 weeks followed by fasting for 5 hrs before second administration at 50 mg/kg via oral gavage and subsequent glucagon challenge after 1 hr and measured durimng 15 to 60 mins post glucagon injection; format: functional, organism-based
Method in brief: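 Diabetic db/db mice were dosed orally at 50 mg/kg daily for 4 weeks (vehicle 9% cremophore/10% DMSO in sterile water). They were then fasted 5 h and re-dosed 50 mg/kg by gavage. After 1 h they received glucagon 15 μg/kg i.p. Blood glucose was measured at 15, 30, 45 and 60 min. n=4–6/group.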

Hepatocyte [10] = experiment: Inhibition of glucagon-induced glucose production in C57BL/6N mouse primary hepatocytes grown under gluconeogenic medium at 10 uM after 30 mins by glucose assay reagent-based glucose oxidase method; format: functional, cell-based; method in brief: as §3

T1 sequence (P47871 whole entry): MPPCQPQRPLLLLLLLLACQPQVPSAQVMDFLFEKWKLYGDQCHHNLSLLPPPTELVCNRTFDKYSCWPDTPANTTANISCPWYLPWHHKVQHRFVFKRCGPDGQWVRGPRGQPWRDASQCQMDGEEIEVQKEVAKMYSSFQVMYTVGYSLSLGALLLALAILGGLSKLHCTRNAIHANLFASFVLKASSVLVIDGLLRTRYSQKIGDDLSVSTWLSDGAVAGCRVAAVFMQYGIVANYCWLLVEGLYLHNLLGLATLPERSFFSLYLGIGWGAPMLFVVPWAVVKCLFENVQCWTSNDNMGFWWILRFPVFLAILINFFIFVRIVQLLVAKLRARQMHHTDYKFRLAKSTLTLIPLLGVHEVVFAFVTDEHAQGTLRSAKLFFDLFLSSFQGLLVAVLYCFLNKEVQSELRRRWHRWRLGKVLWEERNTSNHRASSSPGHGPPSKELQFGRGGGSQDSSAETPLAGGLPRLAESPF

Structure (SMILES) | inhibition (Glucagon receptor [2]) | IC50 (Glucagon receptor [3]) | viability at 24 h, 20 µM [1] | inhibition at 20 µM (Hepatocyte [4]) | further results
CCCCC(Oc1ncc(-c2cc(Cl)cc(Cl)c2)cn1)c1ccc(C(=O)NCCC(=O)O)cc1 (configuration not stated) | > 60% | 6.9 µM | > 80% | > 60% | inhibition (Hepatocyte [5]): Dose-dependent effect
CCCC[C@H](Oc1ncc(-c2ccccc2)cn1)c1ccc(C(=O)NCCC(=O)O)cc1 | – | 8.5 µM | – | – | Activity (Hepatocyte [6]): Toxic; inhibition (Hepatocyte [7]): Active; Activity (Mus musculus [8]): Active; Activity (Mus musculus [9]): Active
CCCC[C@@H](Oc1ncc(-c2ccccc2)cn1)c1ccc(C(=O)NCCC(=O)O)cc1 | – | 9.3 µM | – | – | Activity (Hepatocyte [6]): Non-Toxic; inhibition (Hepatocyte [7]): Active; Activity (Mus musculus [8]): Active; Activity (Mus musculus [9]): Active
CCC(CC)C(=O)Nc1sc2c(c1C#N)CCC(C(C)(C)CC)C2 (configuration not stated) | > 60% | – | > 80% | – | –
Cc1cc(O[C@@H](CCC(F)(F)F)c2ccc(C(=O)NCCC(=O)O)cc2)cc(C)c1-c1ccc(C(C)(C)C)cc1 | – | – | – | – | Activity (Mus musculus [8]): inactive
CCCC[C@H](Oc1ncc(-c2ccc(C(C)(C)C)cc2)cn1)c1ccc(C(=O)NCCC(=O)O)cc1 | – | – | – | – | Activity (Hepatocyte [6]): Toxic; inhibition (Hepatocyte [7]): inactive
CCCCC(Oc1ncc(-c2ccc(Oc3ccccc3)cc2)cn1)c1ccc(C(=O)NCCC(=O)O)cc1 (configuration not stated) | > 60% | 8.2 µM | > 80% | > 60% | –
CCCC[C@@H](Oc1ncc(-c2ccc(C(C)(C)C)cc2)cn1)c1ccc(C(=O)NCCC(=O)O)cc1 | – | – | – | – | Activity (Hepatocyte [6]): Toxic; inhibition (Hepatocyte [7]): inactive
CCCCC(Oc1ncc(-c2ccc(CC)cc2)cn1)c1ccc(C(=O)NCCC(=O)O)cc1 (configuration not stated) | > 60% | 17.7 µM | > 80% | > 60% | –

Continued, in another order:

inhibition (Glucagon receptor [2]) | IC50 (Glucagon receptor [3]) | Structure (SMILES) | viability at 24 h, 20 µM [1] | inhibition at 20 µM (Hepatocyte [4]) | further results
> 60% | – | CCCCC(Oc1ncc(-c2ccc(Cl)cc2)cn1)c1ccc(C(=O)NCCC(=O)O)cc1 (configuration not stated) | > 80% | – | –
> 60% | – | CCCCC(Oc1ncc(-c2cccc(Cl)c2)cn1)c1ccc(C(=O)NCCC(=O)O)cc1 (configuration not stated) | > 80% | – | –
> 60% | – | CCCCC(Oc1ncc(-c2ccc(C(F)(F)F)cc2)cn1)c1ccc(C(=O)NCCC(=O)O)cc1 (configuration not stated) | > 80% | – | –
> 60% | 6 µM | CCCCC(Oc1ncc(-c2ccc(C(C)(C)C)cc2)cn1)c1ccc(C(=O)NCCC(=O)O)cc1 (configuration not stated) | > 80% | > 60% | inhibition (Hepatocyte [5]): Dose-dependent effect; inhibition (Hepatocyte [10]): Active
> 60% | – | CCCCC(Oc1ncc(-c2ccccc2Cl)cn1)c1ccc(C(=O)NCCC(=O)O)cc1 (configuration not stated) | > 80% | – | –
> 60% | 4.1 µM | CCCCC(Oc1ncc(-c2ccccc2)cn1)c1ccc(C(=O)NCCC(=O)O)cc1 (configuration not stated) | > 80% | > 60% | inhibition (Hepatocyte [5]): Dose-dependent effect; inhibition (Hepatocyte [10]): Active
> 60% | – | CCCCC(Oc1ncc(-c2ccc(C(F)(F)F)cc2F)cn1)c1ccc(C(=O)NCCC(=O)O)cc1 (configuration not stated) | > 80% | – | –
